Consider three compounds from ChEMBL document CHEMBL4325900, “Antibacterial activity evaluation of synthetic novel pleuromutilin derivatives in vitro and in experimental infection mice” (2019).

Each structure is given as a SMILES string. Values after ≈ are worked out from the molar mass of the structure shown.

One test deals with Enterococcus faecium. In words: Antibacterial activity against Enterococcus faecium after 24 hrs by NCCLS method. Format: functional. The method in brief:
(§1)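 Broth microdilution in Mueller-Hinton broth. Stocks at 1280 µg/mL in aqueous 10-20% DMSO were diluted to 128 µg/mL, then serially 2-fold diluted giving final concentrations of 64 down to 0.125 µg/mL. Overnight MHB cultures were diluted to 10^6~10^7 CFU/mL, and 100 µL was added per well. Plates ran 24 h at 37°C. MIC was read from OD against an MHB blank, in triplicate.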

For test [1], the system named is Staphylococcus aureus. In words: Antibacterial activity against methicillin-resistant Staphylococcus aureus infected in Kunming mouse assessed as mouse survival at 40 mg/kg, ig qd treated for 3 consecutive days and measured at day 6 relative to control. Format: functional. Particulars: po, 144 h. The essentials:
(§2)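 Female Kunming mice, 22±2 g, made neutropenic with cyclophosphamide i.p., 150 mg/kg 4 days and 100 mg/kg 1 day before infection. Infected i.p. with 0.5 mL suspension of clinical MRSA isolate. Intragastric dosing at 20 or 40 mg/kg/d, starting 1 h post-infection, once daily for 3 consecutive days. Survival monitored.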

Test [2] has as its system Staphylococcus aureus. In words: Antibacterial activity against methicillin-resistant Staphylococcus aureus infected in Kunming mouse assessed as mouse survival at 40 mg/kg, ig qd treated for 3 consecutive days and measured at day 5 relative to control. The class given is functional. The settings on record: po, 120 h. The essentials:
as §2

Test [3] relates to Staphylococcus aureus. As to the kind of experiment: Antibacterial activity against methicillin-resistant Staphylococcus aureus infected in Kunming mouse assessed as mouse survival at 40 mg/kg, ig qd treated for 3 consecutive days and measured during compound treatment relative to control. Format: functional. The settings on record: po. The method in brief:
as §2

The test system of test [4] is Staphylococcus aureus. As to the kind of experiment: Antibacterial activity against methicillin-resistant Staphylococcus aureus clinical isolates infected in ip dosed mouse assessed as reduction in bacterial infection administered 1 hr after infection and measured after 7 days. The class given is functional. The essentials: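 Kunming mice, half male and half female, 19-23 g, 10 per group. Infected i.p. with 0.5 mL clinical MRSA isolate suspension (~10^7 CFU/mL). Single i.p. dose 1 h post-infection, five dose levels between 7.0 and 50.0 mg/kg depending on compound. Vehicle was DMSO:Tween-80:water 1:1:8, or water for valnemulin. ED50 by Probit analysis from survival after 7 days; 95% confidence ranges.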

Test [5] relates to Staphylococcus aureus. As to the kind of experiment: Antibacterial activity against methicillin-resistant Staphylococcus aureus infected in Kunming mouse assessed as mouse survival at 20 mg/kg, ig qd treated for 3 consecutive days and measured up to 10 days relative to control. The class given is functional. The settings on record: po, 240 h. The method in brief: as §2
A further test concerns Pasteurella multocida. In words: Antibacterial activity against Pasteurella multocida after 24 hrs by NCCLS method. The class given is functional. The essentials:
as §1

The test system of another test is Enterococcus faecalis. As to the kind of experiment: Antibacterial activity against Enterococcus faecalis after 24 hrs by NCCLS method. The class given is functional. The essentials: as §1
Test [6] has as its system Escherichia coli. As to the kind of experiment: Antibacterial activity against Escherichia coli ATCC 11775 after 24 hrs by NCCLS method. Particulars: DSM 30083 = JCM 1649 = ATCC 11775, 24 h. Format: functional. The essentials: as §1
The test system of test [7] is Staphylococcus aureus. As to the kind of experiment: Antibacterial activity against methicillin-sensitive Staphylococcus aureus after 24 hrs by NCCLS method. Format: functional. The essentials: as §1
The subject of test [8] is Staphylococcus aureus. In words: Bactericidal activity against exponential phase of methicillin-resistant Staphylococcus aureus after 1 to 4 hrs by time kill kinetics assay. Format: functional, organism-based. The method in brief:
(§3)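 Exponential-phase S. aureus (4 h at 37°C, 120 rpm) diluted to ~2×10^7 CFU/mL in MHB and mixed 1:1 with MHB containing twice the desired compound concentration. Shaken at 37°C, 120 rpm. Samples at 1, 2, 3 and 4 h washed with PBS, diluted, spot-plated on MH agar, counted after ~18 h at 37°C as log10 CFU/mL. Triplicate, mean±s.d.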

Test [9] concerns Staphylococcus epidermidis. As to the kind of experiment: Antibacterial activity against methicillin-resistant Staphylococcus epidermidis after 24 hrs by NCCLS method. Format: functional. The essentials:
(§4)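 Broth microdilution in Mueller-Hinton broth. Stocks at 1280 µg/mL in aqueous 10-20% DMSO, diluted to 128 µg/mL, then 2-fold serially to final 64 down to 0.125 µg/mL. Overnight MHB cultures diluted to 10^6~10^7 CFU/mL and added 1:1 to compound. Incubated 24 h at 37°C. MIC read from OD against MHB blank. Three parallels per concentration.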

Test [10] concerns Staphylococcus epidermidis. In words: Antibacterial activity against methicillin-sensitive Staphylococcus epidermidis after 24 hrs by NCCLS method. The class given is functional. The essentials:
as §4

The subject of test [11] is Staphylococcus aureus. As to the kind of experiment: Antibacterial activity against methicillin-resistant Staphylococcus aureus after 24 hrs by NCCLS method. The class given is functional. The method in brief:
as §4

For test [12], the system named is Staphylococcus aureus. As to the kind of experiment: Bactericidal activity against exponential phase of methicillin-resistant Staphylococcus aureus assessed as time required for complete bacterial killing at 4 times MIC by time kill kinetics assay. Format: functional. The method in brief: as §3
The subject of test [13] is Staphylococcus aureus. In words: Bactericidal activity against exponential phase of methicillin-resistant Staphylococcus aureus assessed as time required for complete bacterial killing at 8 times MIC by time kill kinetics assay. Format: functional. The method in brief:
as §3

Test [14] relates to Escherichia coli. As to the kind of experiment: Potency index, ratio of MIC for Valnemulin hydrochloride to MIC for test compound for antibacterial activity against Escherichia coli ATCC 11775 after 24 hrs by NCCLS method. The class given is functional, DSM 30083 = JCM 1649 = ATCC 11775.

For `C=C[C@]1(C)C[C@@H](OC(=O)CSC(C)(C)CNC(=O)[C@H](N)C(C)C)[C@]2(C)[C@H](C)CC[C@]3(CCC(=O)[C@H]32)[C@@H](C)[C@@H]1O.Cl` [VALNEMULIN HYDROCHLORIDE], the MIC in the test with Enterococcus faecium was 0.125 µg/mL; in the test on Pasteurella multocida it was 16 µg/mL; against Enterococcus faecalis it was more than 64 µg/mL; with Escherichia coli [6] it was 32 µg/mL; in the test with Staphylococcus aureus [7], 0.25 µg/mL; in test [9], 0.25 µg/mL. Also, the MIC in [10] was 0.125 µg/mL; against Staphylococcus aureus [11], 0.25 µg/mL. Moreover, the survival at 40 mg/kg is 80% with Staphylococcus aureus [1], 70% with Staphylococcus aureus [2] and more than 90% in the test on Staphylococcus aureus [3]. Besides, the ED50 in the test with Staphylococcus aureus [4] worked out at 13.5 mg/kg. Also, in the test on Staphylococcus aureus [5], the survival at 20 mg/kg was found to be 30%. Besides, the Activity result in the test with Staphylococcus aureus [8] was “Dose-dependent effect”.
Turning to `C=C[C@]1(C)C[C@@H](OC(=O)CSc2nc(NC(=O)CN3CCCC3)c3cc[nH]c3n2)[C@]2(C)[C@H](C)CC[C@]3(CCC(=O)[C@H]32)[C@@H](C)[C@@H]1O`, the MIC is 0.0625 µg/mL (≈ 0.098 µM) against Enterococcus faecium; 16 µg/mL (≈ 25.1 µM) in the test with Pasteurella multocida; 64 µg/mL (≈ 100 µM) in the test on Enterococcus faecalis; 32 µg/mL (≈ 50.2 µM) in the test with Escherichia coli [6]; 0.0625 µg/mL (≈ 0.098 µM) with Staphylococcus aureus [7]; 0.0625 µg/mL (≈ 0.098 µM) in test [9]. Further, the MIC (in test [10]; against Staphylococcus aureus [11]) was 0.0625 µg/mL (≈ 0.098 µM) throughout. Moreover, the survival at 40 mg/kg with Staphylococcus aureus [1] is 80%; in the test with Staphylococcus aureus [2], 70%; in the test on Staphylococcus aureus [3], more than 90%. Besides, the 50% effective dose (ED50) in the test on Staphylococcus aureus [4] came out at 16 mg/kg. In addition, the survival at 20 mg/kg in the test with Staphylococcus aureus [5] was 30%. In addition, the Time in the test with Staphylococcus aureus [12] was determined as 4 h; in the test with Staphylococcus aureus [13], 2 h. Moreover, the Activity result with Staphylococcus aureus [8] is “Dose-dependent effect”.
Turning to `C=C[C@]1(C)C[C@@H](OC(=O)CSc2nc(NC(=O)CN(CC)CC)c3cc[nH]c3n2)[C@]2(C)[C@H](C)CC[C@]3(CCC(=O)[C@H]32)[C@@H](C)[C@@H]1O`, the MIC turned out to be 0.125 µg/mL (≈ 0.195 µM) against Enterococcus faecium; 64 µg/mL (≈ 100 µM) against Pasteurella multocida; 32 µg/mL (≈ 50 µM) in the test with Enterococcus faecalis; 16 µg/mL (≈ 25 µM) in the test on Escherichia coli [6]; 0.0625 µg/mL (≈ 0.0977 µM) with Staphylococcus aureus [7]; 0.125 µg/mL (≈ 0.195 µM) in [9]. The MIC (in [10]; against Staphylococcus aureus [11]) was 0.0625 µg/mL (≈ 0.0977 µM) each time. For the same compound, the Ratio in the test on Escherichia coli [14] amounted to 2. The ED50 in the test with Staphylococcus aureus [4] was 27.7 mg/kg.
